Molecular target: T1, Glucocorticoid receptor (Homo sapiens, UniProt P04150)
T1 sequence (P04150 whole entry): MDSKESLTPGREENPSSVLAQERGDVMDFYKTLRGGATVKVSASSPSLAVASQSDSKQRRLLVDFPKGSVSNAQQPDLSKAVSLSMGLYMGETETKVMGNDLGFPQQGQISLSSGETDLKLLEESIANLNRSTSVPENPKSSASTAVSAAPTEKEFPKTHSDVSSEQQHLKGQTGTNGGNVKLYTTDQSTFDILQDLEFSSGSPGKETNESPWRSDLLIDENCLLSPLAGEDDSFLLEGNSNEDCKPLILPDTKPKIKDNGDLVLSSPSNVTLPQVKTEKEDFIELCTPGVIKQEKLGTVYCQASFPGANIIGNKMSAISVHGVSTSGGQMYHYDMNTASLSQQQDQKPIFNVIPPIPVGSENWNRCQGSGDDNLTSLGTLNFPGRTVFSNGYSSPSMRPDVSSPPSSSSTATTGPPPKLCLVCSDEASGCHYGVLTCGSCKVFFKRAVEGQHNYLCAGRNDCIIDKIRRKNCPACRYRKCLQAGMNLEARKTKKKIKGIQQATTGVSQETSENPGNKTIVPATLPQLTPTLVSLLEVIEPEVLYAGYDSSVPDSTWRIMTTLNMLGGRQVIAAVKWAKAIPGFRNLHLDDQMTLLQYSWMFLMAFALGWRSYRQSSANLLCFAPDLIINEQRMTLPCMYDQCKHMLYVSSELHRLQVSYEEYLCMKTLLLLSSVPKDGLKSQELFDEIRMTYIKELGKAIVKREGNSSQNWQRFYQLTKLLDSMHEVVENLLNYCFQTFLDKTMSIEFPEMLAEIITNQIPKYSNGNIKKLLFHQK
Assay: Inhibition of GR-mediated transactivation of galactosidase reporter gene in HEK293 cells expressing 11betaHSD1
Method in brief: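 HEK-293 cells transfected with pMMTV-LacZ, pCMV-LUC, GR, 11β-HSD1 and H6PDH plasmids. After 6 h, washed into steroid-free medium, then 24 h with 250 nM cortisone and graded inhibitor. β-Galactosidase normalized to luciferase, as % of steroid-only control. IC50 from four independent experiments, means ± SD.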

CC(=O)OC1CC[C@]2(C)C3=C(C(=O)C[C@H]2C1(C)C)[C@]1(C)CCC(C(C)CCC(=O)O)[C@@]1(C)CC3=O (stereo partly drawn) [4-((5R,10S,13R,14R)-3-acetoxy-4,4,10,13,14-pentamethyl-7,11-dioxo-2,3,4,5,6,7,10,11,12,13,14,15,16,17-tetradecahydro-1H-cyclopenta[a]phenanthren-17-yl)pentanoic acid]
IC50: 2090 nM

Reference: BindingDB's records for doi:10.1021/jm0600794 (University of Innsbruck, 2006)
